Results on two molecules are retold here after PMC5481844 (Biomedical chromatography : BMC, 2015).

Like-named read-outs stand apart in the source and are kept apart here.

For series [1] the following is noted: acid hydrolysis also observed; ref Stariat et al., 2009; cited from earlier work.
The nature of series [2]: stability in different solvents. The series is classed as physicochemical. In a few lines: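 Remaining amount was quantified by LC-MS/MS: C18 gradient with 0.1% formic acid, positive ESI, SRM m/z 235.2/178.0, 2-amino-6-bromobenzothiazole internal standard.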
The target of a further series is human serum albumin (Homo sapiens, UniProt P02768). In words: binding to human serum albumin solution by ultrafiltration. It counts as in vitro ADME. Conditions: human serum albumin (4%) in PBS, 500 ng/mL, n = 3. Summed up:
(§1)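 Test compound was spiked to a final 500 ng/mL into 4% human serum albumin or 0.1% human α1-acid glycoprotein in PBS. Samples were incubated 1 h at 37 °C, then ultrafiltered through a 30 kDa cutoff device for 20 min at 13,000 g. Total and filtrate concentrations were measured by LC-MS/MS. %bound = 100×(Ctotal−Cfree)/Ctotal, with the filtrate corrected for membrane adsorption using recovery from water. n = 3.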

In series [3] the test system is human plasma proteins. In words: plasma binding by ultrafiltration. It counts as in vitro ADME. Summed up: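 Pooled human plasma was spiked with test compound in DMSO to a final 500 ng/mL; preliminary runs also used 31.25 and 3.9 ng/mL. After 1 h at 37 °C, plasma was ultrafiltered (30 kDa cutoff, 20 min, 13,000 g). Total plasma and ultrafiltrate levels were measured by LC-MS/MS. %bound = 100×(Ctotal−Cfree)/Ctotal, corrected for membrane adsorption via recovery from water. n = 3.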

The test system of series [4] is human plasma proteins. The experiment in a line: plasma binding by ultracentrifugation. The series is classed as in vitro ADME. Conditions: 500 ng/mL, n = 3. In a few lines:
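Pooled human plasma was spiked with test compound in DMSO (final 500 ng/mL) and incubated 1 h at 37 °C. It was then spun at 50,000 rpm in a fixed-angle rotor for 10 h at 20 °C. The supernatant gave free and whole plasma gave total concentration, both by LC-MS/MS. %bound = 100×(Ctotal−Cfree)/Ctotal. n = 3.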

Another series can be described thus: stability in plasma. The series is classed as in vitro ADME, human. The note with it: for Measured concentration: n = 3. Summed up: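 Human plasma was spiked at 100 and 500 ng/mL and kept at room temperature or on ice for up to 24 h; percent remaining was taken versus freshly prepared samples. For quantitation, 50 µL plasma plus internal standard and EDTA underwent acetonitrile precipitation and centrifugation, then LC-MS/MS in SRM mode. Calibration spanned 3.9–500 ng/mL, fitted with 1/concentration weighting.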

Series [5] concerns human α1-acid glycoprotein. In words: binding to human α1-acid glycoprotein solution by ultrafiltration. The series is classed as in vitro ADME. Conditions: human α1-acid glycoprotein (0.1%) in PBS, 500 ng/mL, n = 3. Summed up: as §1
[6] abbreviates: human plasma, long term (30 days at −80 °C), nominal 3.9 ng/mL.
[7] abbreviates: human plasma, long term (30 days at −80 °C), nominal 31.3 ng/mL.
Where [8] appears, read: human plasma, long term (30 days at −80 °C), nominal 500.0 ng/mL.
Where [9] appears, read: human plasma, short-term (2 h on ice), nominal 31.3 ng/mL.
The mark [10] stands for this setting: human plasma, short-term (2 h on ice), nominal 500.0 ng/mL.
Where [11] appears, read: human plasma, three freeze–thaw cycles, nominal 3.9 ng/mL.
[12] abbreviates: human plasma, three freeze–thaw cycles, nominal 500.0 ng/mL.
[13] abbreviates: processed human plasma samples, autosampler for 24 h, nominal 3.9 ng/mL.
The mark [14] stands for this setting: processed human plasma samples, autosampler for 24 h, nominal 31.3 ng/mL.
Where [15] appears, read: processed human plasma samples, autosampler for 24 h, nominal 500.0 ng/mL.

Sequence of human serum albumin (P02768 25-609): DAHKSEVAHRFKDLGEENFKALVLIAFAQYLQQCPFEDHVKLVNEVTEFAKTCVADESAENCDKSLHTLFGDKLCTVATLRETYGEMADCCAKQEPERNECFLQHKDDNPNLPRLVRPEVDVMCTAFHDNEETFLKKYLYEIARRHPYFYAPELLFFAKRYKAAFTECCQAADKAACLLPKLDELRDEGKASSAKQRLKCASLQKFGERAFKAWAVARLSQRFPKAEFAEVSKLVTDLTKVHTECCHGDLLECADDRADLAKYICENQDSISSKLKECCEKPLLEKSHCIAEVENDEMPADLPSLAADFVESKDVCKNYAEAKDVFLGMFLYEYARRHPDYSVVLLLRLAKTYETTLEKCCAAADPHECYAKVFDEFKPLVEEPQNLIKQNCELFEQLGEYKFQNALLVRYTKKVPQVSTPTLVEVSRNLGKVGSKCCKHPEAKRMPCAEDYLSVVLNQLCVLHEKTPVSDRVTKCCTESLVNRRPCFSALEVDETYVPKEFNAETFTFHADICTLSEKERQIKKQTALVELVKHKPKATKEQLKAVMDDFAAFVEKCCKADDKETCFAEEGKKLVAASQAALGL

Regarding `CN(C)C(=S)NN=C(c1ccccn1)c1ccccn1` [Dp44mT, di-2-pyridylketone-4,4-dimethyl-3-thiosemicarbazone], in series [1], the “stability in acidic buffer” value was “also observed”.

In the case of `CC(=NNC(=S)N1CCC1)c1ccccn1` [ZMC1, azetidinecarbothioic acid, [1-(2-pyridinyl)ethylidene] hydrazide], the “stability in acidic buffer” value in series [2] (0.1 M HCl, 500 ng/mL, hydrolysis of thiosemicarbazone bond) was “quickly degraded”. The “stability in PBS” value in series [2] (PBS pH 7.2, 500 ng/mL, 24 h at 4 °C, 37 °C and room temperature) is “stable without degradation”. Moreover, the “stability in solvent acetonitrile” value in series [2] (acetonitrile–water 80:20 v/v, 500 ng/mL, 24 h at 4 °C, 37 °C and room temperature) is recorded as “stable without degradation”. In addition, the “stability in neutral buffer” value in series [2] (preliminary stability studies) is “good stability”. Moreover, the “Percentage of bound drug by ultrafiltration” value on human serum albumin stood at 98.4; in the series on human plasma proteins [3] (human plasma, 500 ng/mL, n = 3), 98.8; in series [5], 34.9. Also, in the series with human plasma proteins [3] (plasma spiked at 31.25 and 3.9 ng/mL), the “concentration of free ZMC1 in ultrafiltrate or ultracentrifugation supernatant” value is on record as “below the detection limit”. Moreover, in the series with human plasma proteins [4], the “Percentage of bound drug by ultracentifugation” value was found to be 97.5. Besides, the degraded in plasma in the series “stability in plasma” (100 ng/mL, room temperature, over 24 h, vs freshly prepared samples) is over 40%. Moreover, in the series “stability in plasma” (500 ng/mL, room temperature, up to 24 h), the stability in plasma entry was “stable”. Besides, the Bias in the series “stability in plasma” (setting [6]) is −0.01%; in “stability in plasma” (setting [7]) it was −2.9%; in the series “stability in plasma” (setting [8]), 3.2%; in the series “stability in plasma” (human plasma, short-term (2 h on ice), nominal 3.9 ng/mL) it was −0.4%; in the series “stability in plasma” (setting [9]), −7.0%; in the series “stability in plasma” (setting [10]), −1.3%. Besides, the Bias in “stability in plasma” (setting [11]) is reported as 4.8%; in “stability in plasma” (human plasma, three freeze–thaw cycles, nominal 31.3 ng/mL), −10.4%; in “stability in plasma” (setting [12]), 10.6%; in the series “stability in plasma” (setting [13]), 4.0%; in “stability in plasma” (setting [14]) it was 13.0%; in the series “stability in plasma” (setting [15]), 10.0%. Further, the Measured concentration in the series “stability in plasma” (setting [6]) came to 3.9 ng/mL; in the series “stability in plasma” (setting [7]), 30.3 ng/mL; in the series “stability in plasma” (setting [8]), 516.4 ng/mL; in “stability in plasma” (setting [9]) it was 29.0 ng/mL; in the series “stability in plasma” (setting [10]), 493.9 ng/mL; in “stability in plasma” (setting [11]), 4.1 ng/mL. In addition, the Measured concentration is listed as 553.1 ng/mL in “stability in plasma” (setting [12]), 4.1 ng/mL in “stability in plasma” (setting [13]), 35.4 ng/mL in “stability in plasma” (setting [14]) and 550.7 ng/mL in the series “stability in plasma” (setting [15]). For the same molecule, the “stability of plasma samples under storage conditions” value in “stability in plasma” (−80 °C for 1 month, 4 °C for 2 h, three freeze–thaw cycles, 24 h in autosampler) is on record as “stable”.
